Measurements taken from ChEMBL document CHEMBL4414600, “Discovery of a Furanopyrimidine-Based Epidermal Growth Factor Receptor Inhibitor (DBPR112) as a Clinical Candidate for the Treatment of Non-Small Cell Lung Cancer” (J Med Chem, 2019).

Columns and labels:
HCC827 = assay: Cytotoxicity in human HCC827 cells assessed as reduction in cell viability incubated for 96 hrs by MTS method; assay type: functional
[1] = Inhibition of GST-tagged human EGFR D770GY mutant using poly(Glu, Tyr) 4:1 substrate incubated for 120 mins by kinase-Glo plus luminescent kinase assay
[2] = Inhibition of GST-tagged human HER2 V777_G778insCG mutant mutant using poly(Glu, Tyr) 4:1 substrate incubated for 120 mins by kinase-Glo plus luminescent kinase assay
[3] = molecular target: Receptor tyrosine-protein kinase erbB-2 (Homo sapiens) (UniProt P04626); assay: Binding affinity to wild-type human partial length ERBB2 (K646 to V1225 residues) expressed in mammalian expression system assessed as residual binding level at 10000 nM by Kinomescan method relative to control
Chain of Receptor tyrosine-protein kinase erbB-2 (Homo sapiens) (P04626 whole entry, the tested form may be a part): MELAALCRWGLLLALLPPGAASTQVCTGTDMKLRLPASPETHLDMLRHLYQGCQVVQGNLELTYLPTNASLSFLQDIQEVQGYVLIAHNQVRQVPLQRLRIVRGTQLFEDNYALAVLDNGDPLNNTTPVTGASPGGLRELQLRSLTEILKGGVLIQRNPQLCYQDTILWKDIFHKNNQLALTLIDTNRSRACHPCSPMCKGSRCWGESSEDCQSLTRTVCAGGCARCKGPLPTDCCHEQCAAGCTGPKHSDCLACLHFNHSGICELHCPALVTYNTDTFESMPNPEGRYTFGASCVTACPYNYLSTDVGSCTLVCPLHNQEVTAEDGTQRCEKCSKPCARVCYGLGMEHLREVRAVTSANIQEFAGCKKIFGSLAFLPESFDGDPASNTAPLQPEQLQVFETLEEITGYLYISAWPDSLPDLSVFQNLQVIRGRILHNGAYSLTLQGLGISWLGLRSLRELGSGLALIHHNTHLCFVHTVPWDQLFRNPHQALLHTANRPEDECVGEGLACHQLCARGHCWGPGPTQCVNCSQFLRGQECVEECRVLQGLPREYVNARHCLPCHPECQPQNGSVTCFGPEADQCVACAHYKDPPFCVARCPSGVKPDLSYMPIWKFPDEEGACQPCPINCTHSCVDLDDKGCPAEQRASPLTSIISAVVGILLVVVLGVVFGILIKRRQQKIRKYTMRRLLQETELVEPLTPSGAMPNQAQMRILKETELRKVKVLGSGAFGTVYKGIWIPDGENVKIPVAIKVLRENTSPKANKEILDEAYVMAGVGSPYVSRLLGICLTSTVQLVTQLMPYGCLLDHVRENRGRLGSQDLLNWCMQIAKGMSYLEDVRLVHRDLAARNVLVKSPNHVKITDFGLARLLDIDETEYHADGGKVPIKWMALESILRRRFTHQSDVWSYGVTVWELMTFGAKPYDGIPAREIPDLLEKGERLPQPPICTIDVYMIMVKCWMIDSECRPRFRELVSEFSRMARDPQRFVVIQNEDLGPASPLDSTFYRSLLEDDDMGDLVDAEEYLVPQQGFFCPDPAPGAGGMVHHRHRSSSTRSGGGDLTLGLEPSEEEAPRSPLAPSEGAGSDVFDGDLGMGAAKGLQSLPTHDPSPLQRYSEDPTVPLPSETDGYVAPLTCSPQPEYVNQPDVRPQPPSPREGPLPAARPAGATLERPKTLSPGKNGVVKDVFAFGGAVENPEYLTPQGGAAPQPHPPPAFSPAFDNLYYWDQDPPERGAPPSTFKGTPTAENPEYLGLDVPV
In short: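 KINOMEscan competition-binding profiling at a single concentration of 10,000 nM across a panel that included 395 non-mutant kinases. Binding is read out as percent of control. Kinases with less than 10% of control were counted as hits for the S(10) selectivity score, which is the number of non-mutant hits divided by the number of non-mutant kinases tested.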

[4] = molecular target: Tyrosine-protein kinase BTK (Homo sapiens) (UniProt Q06187); assay: Binding affinity to wild-type human full length BTK (M1 to S659 residues) expressed in mammalian expression system assessed as residual binding level at 10000 nM by Kinomescan method relative to control
Chain of Tyrosine-protein kinase BTK (Homo sapiens) (Q06187 whole entry, the tested form may be a part): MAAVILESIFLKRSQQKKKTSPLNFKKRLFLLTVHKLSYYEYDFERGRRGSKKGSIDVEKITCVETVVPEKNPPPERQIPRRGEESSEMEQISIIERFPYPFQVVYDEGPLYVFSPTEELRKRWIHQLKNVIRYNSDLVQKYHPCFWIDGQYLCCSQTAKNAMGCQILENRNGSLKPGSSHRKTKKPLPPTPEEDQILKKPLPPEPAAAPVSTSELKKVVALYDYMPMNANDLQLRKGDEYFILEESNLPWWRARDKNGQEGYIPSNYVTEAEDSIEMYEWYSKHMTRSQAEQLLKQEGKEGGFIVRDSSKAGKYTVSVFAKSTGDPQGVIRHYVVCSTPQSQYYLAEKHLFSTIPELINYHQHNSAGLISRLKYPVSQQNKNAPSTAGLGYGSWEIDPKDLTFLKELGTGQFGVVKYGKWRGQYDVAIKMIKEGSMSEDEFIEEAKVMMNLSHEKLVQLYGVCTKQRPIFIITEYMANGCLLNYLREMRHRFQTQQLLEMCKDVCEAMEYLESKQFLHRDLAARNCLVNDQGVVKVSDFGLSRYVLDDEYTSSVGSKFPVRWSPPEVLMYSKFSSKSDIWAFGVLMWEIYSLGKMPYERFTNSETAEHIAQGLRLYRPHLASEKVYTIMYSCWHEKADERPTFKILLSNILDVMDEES
In short: (§1)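 KINOMEScan competition binding panel run at 10,000 nM compound, with results expressed as percent of control binding. S(10) is the fraction of non-mutant kinases below 10% of control, out of 395 tested.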

[5] = molecular target: Tyrosine-protein kinase Blk (Homo sapiens) (UniProt P51451); assay: Binding affinity to wild-type human partial length BLK (G211 to L503 residues) expressed in bacterial expression system assessed as residual binding level at 10000 nM by Kinomescan method relative to control; in short: as §1
Chain of Tyrosine-protein kinase Blk (Homo sapiens) (P51451 2-505 limits assumed): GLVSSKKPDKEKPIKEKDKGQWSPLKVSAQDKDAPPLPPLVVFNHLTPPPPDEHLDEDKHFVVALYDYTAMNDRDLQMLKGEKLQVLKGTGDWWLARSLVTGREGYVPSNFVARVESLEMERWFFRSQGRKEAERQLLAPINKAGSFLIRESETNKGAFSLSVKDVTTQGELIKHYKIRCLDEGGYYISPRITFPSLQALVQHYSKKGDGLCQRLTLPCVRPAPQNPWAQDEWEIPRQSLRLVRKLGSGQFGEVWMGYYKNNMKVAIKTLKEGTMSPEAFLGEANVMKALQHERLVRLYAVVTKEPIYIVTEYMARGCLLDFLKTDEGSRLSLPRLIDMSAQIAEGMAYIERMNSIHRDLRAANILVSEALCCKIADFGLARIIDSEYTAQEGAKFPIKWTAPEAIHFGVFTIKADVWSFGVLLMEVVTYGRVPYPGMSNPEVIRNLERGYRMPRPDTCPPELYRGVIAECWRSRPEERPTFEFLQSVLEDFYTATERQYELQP

[6] = molecular target: Receptor tyrosine-protein kinase erbB-4 (Homo sapiens) (UniProt Q15303); assay: Binding affinity to wild-type human partial length ERBB4 (L690 to K994 residues) expressed in bacterial expression system assessed as residual binding level at 10000 nM by Kinomescan method relative to control; in short: as §1
[7] = molecular target: Serine/threonine-protein kinase 10 (Homo sapiens) (UniProt O94804); assay: Binding affinity to wild-type human partial length LOK (E16 to V314 residues) expressed in bacterial expression system assessed as residual binding level at 10000 nM by Kinomescan method relative to control; in short: as §1
Chain of Serine/threonine-protein kinase 10 (Homo sapiens) (O94804 whole entry, looked up, the tested form may be a part): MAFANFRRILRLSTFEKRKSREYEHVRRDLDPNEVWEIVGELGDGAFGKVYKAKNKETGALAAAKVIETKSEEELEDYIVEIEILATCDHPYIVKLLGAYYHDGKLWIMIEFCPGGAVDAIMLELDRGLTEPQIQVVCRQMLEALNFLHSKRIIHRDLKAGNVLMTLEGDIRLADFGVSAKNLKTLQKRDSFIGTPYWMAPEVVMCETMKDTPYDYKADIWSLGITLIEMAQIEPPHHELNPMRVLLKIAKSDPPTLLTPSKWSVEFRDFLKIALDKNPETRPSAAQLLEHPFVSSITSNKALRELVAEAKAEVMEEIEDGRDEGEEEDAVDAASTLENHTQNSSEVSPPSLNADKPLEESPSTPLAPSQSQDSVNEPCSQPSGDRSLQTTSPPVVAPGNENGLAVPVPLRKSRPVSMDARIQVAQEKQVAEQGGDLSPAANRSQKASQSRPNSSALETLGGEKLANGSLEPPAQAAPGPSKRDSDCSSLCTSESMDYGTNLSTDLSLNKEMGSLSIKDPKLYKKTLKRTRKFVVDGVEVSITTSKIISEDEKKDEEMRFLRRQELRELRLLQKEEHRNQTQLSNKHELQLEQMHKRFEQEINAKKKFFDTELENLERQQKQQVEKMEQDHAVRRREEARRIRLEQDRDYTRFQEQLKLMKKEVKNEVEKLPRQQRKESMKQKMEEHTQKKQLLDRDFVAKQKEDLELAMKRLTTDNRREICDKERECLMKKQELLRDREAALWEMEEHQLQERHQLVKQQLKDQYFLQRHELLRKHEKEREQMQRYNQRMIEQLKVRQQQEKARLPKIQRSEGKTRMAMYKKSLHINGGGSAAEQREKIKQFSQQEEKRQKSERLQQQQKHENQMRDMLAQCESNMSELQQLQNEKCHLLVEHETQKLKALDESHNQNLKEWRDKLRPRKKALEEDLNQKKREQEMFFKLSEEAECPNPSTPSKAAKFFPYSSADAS

[8] = molecular target: STE20-like serine/threonine-protein kinase (Homo sapiens) (UniProt Q9H2G2); assay: Binding affinity to wild-type human partial length SLK (S14 to A307 residues) expressed in bacterial expression system assessed as residual binding level at 10000 nM by Kinomescan method relative to control; in short: as §1
Chain of STE20-like serine/threonine-protein kinase (Homo sapiens) (Q9H2G2 whole entry, looked up, the tested form may be a part): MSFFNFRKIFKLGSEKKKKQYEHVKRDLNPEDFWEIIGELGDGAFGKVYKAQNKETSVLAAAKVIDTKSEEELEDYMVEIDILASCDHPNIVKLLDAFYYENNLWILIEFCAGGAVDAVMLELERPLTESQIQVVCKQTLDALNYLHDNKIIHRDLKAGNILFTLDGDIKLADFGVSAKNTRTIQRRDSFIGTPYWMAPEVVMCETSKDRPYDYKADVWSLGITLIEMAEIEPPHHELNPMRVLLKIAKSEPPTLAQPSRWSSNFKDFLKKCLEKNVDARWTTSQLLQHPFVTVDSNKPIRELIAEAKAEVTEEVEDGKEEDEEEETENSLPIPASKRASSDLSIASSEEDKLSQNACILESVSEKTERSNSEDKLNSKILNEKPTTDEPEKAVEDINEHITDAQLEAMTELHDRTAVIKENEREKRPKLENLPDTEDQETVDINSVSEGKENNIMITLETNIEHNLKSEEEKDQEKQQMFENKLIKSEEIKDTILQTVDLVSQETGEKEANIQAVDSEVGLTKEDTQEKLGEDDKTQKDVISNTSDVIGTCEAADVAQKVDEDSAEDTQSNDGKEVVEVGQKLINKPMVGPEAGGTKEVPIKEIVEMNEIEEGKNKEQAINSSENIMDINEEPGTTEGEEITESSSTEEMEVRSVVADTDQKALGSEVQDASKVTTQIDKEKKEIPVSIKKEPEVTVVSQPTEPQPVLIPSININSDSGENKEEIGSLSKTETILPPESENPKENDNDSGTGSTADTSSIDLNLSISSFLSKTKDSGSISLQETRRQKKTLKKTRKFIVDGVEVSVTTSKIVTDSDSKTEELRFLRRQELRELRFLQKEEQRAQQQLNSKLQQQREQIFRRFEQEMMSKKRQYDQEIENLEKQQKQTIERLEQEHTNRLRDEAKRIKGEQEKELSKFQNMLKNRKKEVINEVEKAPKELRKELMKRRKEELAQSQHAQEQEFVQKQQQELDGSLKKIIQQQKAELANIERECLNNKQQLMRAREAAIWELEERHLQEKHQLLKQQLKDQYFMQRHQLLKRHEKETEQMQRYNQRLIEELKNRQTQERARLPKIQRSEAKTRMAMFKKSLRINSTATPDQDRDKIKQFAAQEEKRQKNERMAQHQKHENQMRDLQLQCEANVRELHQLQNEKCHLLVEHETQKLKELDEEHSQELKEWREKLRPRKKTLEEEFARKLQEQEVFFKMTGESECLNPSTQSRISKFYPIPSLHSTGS

[9] = molecular target: T1, Tyrosine-protein kinase TXK (Homo sapiens) (UniProt P42681); assay: Binding affinity to wild-type human partial length TXK (L238 to W527 residues) expressed in bacterial expression system assessed as residual binding level at 10000 nM by Kinomescan method relative to control; in short: as §1
T1 sequence (whole entry): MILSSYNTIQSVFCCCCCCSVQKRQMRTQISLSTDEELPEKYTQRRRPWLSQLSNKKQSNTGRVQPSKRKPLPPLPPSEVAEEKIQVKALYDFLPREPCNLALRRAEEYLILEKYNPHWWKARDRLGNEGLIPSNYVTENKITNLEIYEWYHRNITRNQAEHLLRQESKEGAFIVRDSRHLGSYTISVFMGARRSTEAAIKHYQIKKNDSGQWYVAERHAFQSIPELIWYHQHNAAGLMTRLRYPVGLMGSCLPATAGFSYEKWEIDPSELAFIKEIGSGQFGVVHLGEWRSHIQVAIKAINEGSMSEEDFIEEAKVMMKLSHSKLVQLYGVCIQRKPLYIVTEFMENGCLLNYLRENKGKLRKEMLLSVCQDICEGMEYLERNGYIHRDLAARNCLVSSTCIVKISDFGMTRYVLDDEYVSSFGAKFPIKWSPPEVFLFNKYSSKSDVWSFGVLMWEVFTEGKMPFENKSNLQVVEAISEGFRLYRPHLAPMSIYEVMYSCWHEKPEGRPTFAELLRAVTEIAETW

[10] = Toxicity in ICR mouse at 100 mg/kg, po QD for 2 weeks; assay type: organism-based; conditions: in vivo, 336 h
[11] = Toxicity in athymic NU-Fox1nu nude mouse xenografted with human HCC827 cells assessed as effect on body weight at 20 to 50 mg/kg, po dosed via gavage for 5 days/week for 2 consecutive weeks; assay type: organism-based; conditions: in vivo, 120 h
In short: (§2)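 Male athymic NU-Fox1nu nude mice, 6–8 weeks old, were inoculated subcutaneously at the left flank with 5x10^6 HCC827 (exon 19 Del E746_A750) cells. Oral gavage began at a mean tumor size of about 500 mm³, in 1% methylcellulose/0.5% Tween 80/98.5% water, once daily on days 1-5 and 8-12. Tumor volume (V = 0.5 a × b², caliper) and body weight were tracked.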

[12] = Toxicity in athymic NU-Fox1nu nude mouse xenografted with human HCC827 cells assessed as induction of adverse effects at 20 to 50 mg/kg, po dosed via gavage for 5 days/week for 2 consecutive weeks; assay type: organism-based; conditions: in vivo, 120 h; in short: as §2
NCI-H1975 [13] = assay: Antitumor activity against human NCI-H1975 cells xenografted in nude BALB/c mouse assessed as inhibition of tumor growth at 50 mg/kg, po QD for 15 days relative to control; assay type: functional
In short: (§3)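 H1975 cells were grown in RPMI1640 with 10% heat-inactivated FBS at 37 °C, 5% CO2, and passaged by trypsin-EDTA. 5x10^6 cells in 0.1 ml PBS were injected subcutaneously at the right flank of BALB/c nude mice. Oral QD dosing for 15 days began at a mean tumor size of 147 mm³, n = 5 per group.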

[14] = Toxicity in nude BALB/c mouse xenografted with human NCI-H1975 cells assessed as induction of body weight loss at 50 mg/kg, po QD for 15 days relative to control; assay type: organism-based; conditions: in vivo, 360 h; in short: as §3
[15] = Tmax in rat at 23.6 mg/kg, po; assay type: ADME, organism-based; conditions: in vivo
In short: (§4)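 Rat pharmacokinetics: single IV injection at 5 mg/kg or oral dosing at 20 mg/kg (23.6 mg/kg oral for one compound). Plasma parameters t1/2, CL, Vss, AUC(0-inf), Cmax, Tmax and oral bioavailability F were derived from the concentration–time profiles.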

[16] = Oral bioavailability in rat at 23.6 mg/kg; assay type: ADME, organism-based; conditions: in vivo; in short: as §4
NCI-H1975 [17] = conditions: Homo sapiens, at 312.5 to 20000 nM
in vivo = conditions: rat, po, 23.6 mg/kg

CN(C)C/C=C/C(=O)Nc1cccc(-c2c(-c3ccccc3)oc3ncnc(N[C@H](CO)c4ccccc4)c23)c1
CC50 (HCC827): 25 nM
IC50 [1]: 0.033 nM
IC50 [2]: 0.203 nM
Activity [3]: 0%
Activity [4]: 3%
Activity [5]: 0.25%
Activity [6]: 0.05%
Activity [7]: < 10%
Activity [8]: < 10%
Activity [9]: < 10%
Activity [10]: Toxic
Activity [11]: Non-Toxic
Activity [12]: Non-Toxic
TGI (NCI-H1975 [13]): 34%
Activity [14]: Non-Toxic
Tmax [15]: 3.3 h
bioavailability [16]: 41.5%
inhibition (NCI-H1975 [17]): Dose-dependent effect
AUC(0-inf) (in vivo): 2980 ng·h/mL
